Data from ChEMBL document CHEMBL4251659, “Anti-Influenza Triterpene Saponins from the Bark of Burkea africana” (J Nat Prod, 2018).

What was measured:
[1] = tested on: Influenza A virus H3N2; test: Antiviral activity against Influenza A virus H3N2 A/Hong Kong/68 infected in MDCK cells assessed as inhibition of virus-induced cytopathic effect after 48 hrs; format: functional, organism-based
In short: (§1)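 Run on 2-day-old confluent MDCK monolayers. Test concentrations reached a maximum of 100 μM for pure compounds and 100 μg/mL for extracts or fractions. Virus input gave complete CPE at 48 h post-infection, when inhibition was scored. Each concentration was tested twice. IC50 (50% inhibition of virus-induced CPE) is the mean of at least three experiments.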

[2] = tested on: Influenza A virus; test: Antiviral activity against Influenza A virus H1N1 A/Jena/8178/09 infected in MDCK cells assessed as inhibition of virus-induced cytopathic effect after 48 hrs; format: functional, organism-based; in short: as §1
[3] = Selectivity index, ratio of CC50 for MDCK cells to IC50 for Influenza A virus H1N1 A/Jena/8178/09 infected in MDCK cells; format: toxicity, cell-based; conditions: dog, read-out: Ratio CC50/IC50
In short: (§2)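 SI was calculated as CC50/IC50. CC50 was measured on 2-day-old confluent MDCK monolayers 72 h after sample addition, at a maximum of 100 μM for compounds or 100 μg/mL for extracts or fractions, with each concentration tested twice. IC50 came from the 48 h CPE inhibition assay. Both are means of at least three experiments.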

[4] = Selectivity index, ratio of CC50 for MDCK cells to IC50 for Influenza A virus H3N2 A/Hong Kong/68 infected in MDCK cells; format: toxicity, cell-based; conditions: dog, read-out: Ratio CC50/IC50; in short: as §2

Compound | IC50 [1] | IC50 [2] | selectivity ratio [3] | selectivity ratio [4]
C=C(C)[C@@H]1CC[C@]2(C(=O)O)CC[C@]3(C)[C@H](CC[C@@H]4[C@@]5(C)C[C@@H](O)[C@H](O[C@@H]6O[C@H](CO)[C@@H](O)[C@H](O)[C@H]6O[C@@H]6OC[C@@H](O)[C@H](O)[C@H]6O)C(C)(C)[C@@H]5CC[C@]43C)[C@@H]12 | Not Active |  |  | 
C[C@H]1O[C@@H](O[C@H]2[C@H](O)[C@@H](O[C@@H]3OC[C@@H](O)[C@H](O)[C@H]3O)[C@H](O[C@H]3[C@H](O)C[C@]4(C)[C@H]5CC=C6[C@@H]7CC(C)(C)CC[C@]7(C(=O)O)CC[C@@]6(C)[C@]5(C)CC[C@H]4C3(C)C)O[C@@H]2CO)[C@@H](O)[C@@H](O)[C@@H]1O |  | Not Active |  | 
CC1(C)C[C@H]2C3=CC[C@@H]4[C@@]5(C)CC[C@H](O)C(C)(C)[C@@H]5CC[C@@]4(C)[C@]3(C)CC[C@@]2(C(=O)O)C[C@H]1OC(=O)/C=C/c1ccccc1 |  |  | > 15 | > 11
C=C(C)[C@@H]1CC[C@]2(C(=O)O)CC[C@]3(CO)[C@H](CC[C@@H]4[C@@]5(C)C[C@@H](O)[C@H](O[C@@H]6O[C@H](CO)[C@@H](O)[C@H](O)[C@H]6O[C@@H]6O[C@H](CO)[C@@H](O)[C@H](O)[C@H]6O)C(C)(C)[C@@H]5CC[C@]43C)[C@@H]12 | Not Active |  |  | 
C=C(C)[C@@H]1CC[C@]2(C(=O)O)CC[C@]3(CO)[C@H](CC[C@@H]4[C@@]5(C)C[C@@H](O)[C@H](O)C(C)(C)[C@@H]5CC[C@]43C)[C@@H]12 | Not Active |  |  | 
C=C(C)[C@@H]1CC[C@]2(C(=O)O)CC[C@]3(CO)[C@H](CC[C@@H]4[C@@]5(C)C[C@@H](O)[C@H](O[C@@H]6O[C@H](CO)[C@@H](O)[C@H](O)[C@H]6O[C@@H]6OC[C@@H](O)[C@H](O)[C@H]6O)C(C)(C)[C@@H]5CC[C@]43C)[C@@H]12 | Not Active | Not Active |  | 
CC1(C)C[C@H]2C3=CC[C@@H]4[C@@]5(C)C[C@@H](O)[C@H](O)C(C)(C)[C@@H]5CC[C@@]4(C)[C@]3(C)CC[C@@]2(C(=O)O)C[C@H]1OC(=O)/C=C/c1ccccc1 |  |  | > 14 | > 9
C=C(C)[C@@H]1CC[C@]2(C(=O)O)CC[C@]3(C)[C@H](CC[C@@H]4[C@@]5(C)C[C@@H](O)[C@H](O)C(C)(C)[C@@H]5CC[C@]43C)[C@@H]12 [ALPHITOLIC ACID] | Not Active | Not Active |  | 
CC1(C)CC[C@]2(C(=O)O)CC[C@]3(C)C(=CC[C@@H]4[C@@]5(C)C[C@@H](O)[C@H](O)C(C)(C)[C@@H]5CC[C@]43C)[C@@H]2C1 [MASLINIC ACID] | Not Active | Not Active |  | 
